Assay outcomes deposited in PubChem BioAssay by several laboratories.
Most compounds without a hit are left out; they make up all but 1.2% or so of the library.
S1P3 antag-1 = blocks the human S1P3 receptor; inhibition, % at 4.98 µM; Q99500; 170,000 compounds, 0.27% hits; CHO S1P3 NFAT-BLA reporter, FRET fluorescence, antagonist mode; AID 485;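 active means inhibition above the plate cutoff, the mean inhibition of test wells on that plate plus 3 SD, cut at about 28% in these data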;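 further: cells challenged with S1P at its EC80 of 0.8 µM; blue over green emission ratio from cleaved BLA substrate after 4 h stimulation; 0% = S1P-stimulated wells and 100% = unstimulated DMSO-only wells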
Target sequence (Q99500 whole entry, looked up): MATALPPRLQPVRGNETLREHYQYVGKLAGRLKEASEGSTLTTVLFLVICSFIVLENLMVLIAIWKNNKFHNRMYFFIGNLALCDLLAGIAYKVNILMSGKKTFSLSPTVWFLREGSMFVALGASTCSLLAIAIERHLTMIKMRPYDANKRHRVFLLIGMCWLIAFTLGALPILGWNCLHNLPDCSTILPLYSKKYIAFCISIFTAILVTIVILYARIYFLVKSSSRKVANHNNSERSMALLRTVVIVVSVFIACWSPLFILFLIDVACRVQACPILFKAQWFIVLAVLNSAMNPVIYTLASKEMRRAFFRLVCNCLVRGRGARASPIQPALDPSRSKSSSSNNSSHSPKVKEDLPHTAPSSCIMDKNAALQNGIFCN
hK5 inh = kallikrein 5 (human) inhibition. Q9Y337. recombinant hK5, fluorogenic AMC substrate cleavage. inhibition, % at 5 µM. 210,000 compounds, 0.59% hits;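 active means inhibition of 40% or more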;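 further: 0% = enzyme controls without compound and 100% = no-enzyme blanks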
Target sequence (Q9Y337 67-293 limits assumed): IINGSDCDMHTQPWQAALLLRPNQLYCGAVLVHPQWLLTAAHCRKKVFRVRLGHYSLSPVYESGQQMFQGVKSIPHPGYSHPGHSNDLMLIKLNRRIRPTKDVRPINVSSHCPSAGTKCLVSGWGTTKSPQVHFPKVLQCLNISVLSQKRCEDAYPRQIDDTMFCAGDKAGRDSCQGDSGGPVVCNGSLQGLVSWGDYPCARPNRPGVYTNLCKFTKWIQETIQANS
Thrombin inh = thrombin (human) inhibition; alpha-thrombin, Boc-VPR-AMC fluorogenic substrate cleavage; inhibition, % at 5 µM; 220,000 compounds, 0.26% hits; AID 1046;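 active means inhibition at or above 40%; inactive means inhibition below 40%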;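 further: 0% = enzyme with no compound and 100% = wells without enzyme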
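Material: human alpha-thrombin enzyme / Medium: pH 7.5 Tris (50 mM) with NaCl 150 mM, Tween 20 0.05% / Compound: single-point dosing at 5 µM, 0.2% DMSO / Incubation: enzyme reaction carried out at room temperature / Detection: AMC fluorescence, 355/460 nm / Read-out basis: percent inhibition scaled between no-compound controls and no-enzyme blanks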
FXIIa inh 1536 = blocks human coagulation factor XIIa protease activity. inhibition, % at 5 µM. 220,000 compounds, 0.3% hits. purified FXIIa, Boc-QGR-AMC fluorogenic substrate, 2 h; in the data active means inhibition above about 40%;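 further: 0% = enzyme with no compound and 100% = blank without enzyme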
DTT redox prof = compounds producing H2O2 with reducing agent – biochemical, NIH compound library profiling, artefact control for MLSCN library redox annotation, primary screen. 200,000 compounds, 0.03% hits. DTT-dependent redox cycling H2O2, phenol red/HRP absorbance; 100% = 100 µM peroxide control, 0% = buffer. activation, % at 10 µM;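 active means activation of at least 50% relative to the plate's high and low controls in the primary single-dose screen; inactive means activation below 50%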;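 further: compound incubated with DTT at 0.8 mM final as the reducing agent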
FXIa inh = blocks human coagulation factor XIa protease activity. 220,000 compounds, 0.14% hits. purified FXIa, Boc-Glu-Ala-Arg-AMC fluorogenic substrate. P03951. inhibition, % at 5 µM;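 active means inhibition of at least 40%; inactive means inhibition below 40%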;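 further: fluorescence of freed AMC excited at 355 nm; 0% = enzyme without compound and 100% = no enzyme blank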
S1P3 antag-2 = confirmation of human S1P3 receptor antagonists | 240 compounds, 30% hits | inhibition, % at 4.98 µM | CHO S1P3 NFAT-BLA reporter, FRET, antagonist mode | shares compounds with S1P3 antag-1;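 active means inhibition above the hit threshold that was computed for the earlier primary screen, cut at about 30% in these data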;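 further: 0% = S1P-stimulated wells and 100% = unstimulated DMSO-only wells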
An asterisk follows results filed as active.

`CCN(CC)c1ccc2cc(-c3nc(-c4ccc(OC)cc4)cs3)c(=O)oc2c1` gave S1P3 antag-1 42*, hK5 inh -6, Thrombin inh -1, FXIIa inh 1536 9, DTT redox prof 1, FXIa inh 1 and S1P3 antag-2 97*.
For Nc1nc(Cl)cc(Sc2ccc(F)cc2)n1 the results were hK5 inh -11, Thrombin inh -19, FXIIa inh 1536 0, DTT redox prof 2 and FXIa inh -10.
Cc1nc(C(=O)Nc2ccccc2)sc1C(=O)Nc1ccccc1 was read as S1P3 antag-1 12, hK5 inh 0, Thrombin inh 1, FXIIa inh 1536 10 and FXIa inh 1.
Screening CC(C)NC(=S)NCc1cccs1 returned S1P3 antag-1 -3, hK5 inh 20, Thrombin inh -4, FXIIa inh 1536 7, DTT redox prof -2 and FXIa inh -1.
CN(Cc1ccccc1)CC(O)COc1ccc(CNCCc2cccnc2)cc1 (stereo not drawn) was read as S1P3 antag-1 31*, Thrombin inh -3, FXIIa inh 1536 3, DTT redox prof 0, FXIa inh -2 and S1P3 antag-2 -14.
Fc1cccc(CN2CCN(c3nc4nonc4nc3NC3CC3)CC2)c1 was read as S1P3 antag-1 -16, hK5 inh -4, Thrombin inh -13, FXIIa inh 1536 3, DTT redox prof -1 and FXIa inh -2.
For CC(NCCC1(Cc2ccccc2Cl)CCOC(C)(C)C1)c1cccs1 (stereo not drawn) the results were S1P3 antag-1 11, hK5 inh 3, Thrombin inh -4, FXIIa inh 1536 11 and FXIa inh 4.
For NS(=O)(=O)c1ccc(NC(=O)COC(=O)COc2ccccc2)cc1 the results were S1P3 antag-1 1, hK5 inh 0, Thrombin inh 1, FXIIa inh 1536 7, DTT redox prof -1 and FXIa inh 1.
For O=C(Nc1ccccc1)C(c1ccccc1)C1CCCC1 (stereo not drawn) the results were S1P3 antag-1 52*, hK5 inh -7, Thrombin inh -3, FXIIa inh 1536 9, DTT redox prof 0, FXIa inh 11 and S1P3 antag-2 48*.
CC1=[N+](C)c2c(ccc3cccnc23)C1(C)C was read as S1P3 antag-1 29*, hK5 inh -2, Thrombin inh -4, FXIIa inh 1536 2, DTT redox prof 0, FXIa inh -4 and S1P3 antag-2 15.
`Cc1ccc(CNC(=O)c2ccc(Cn3nc(C)c(Cl)c3C)o2)cc1` gave S1P3 antag-1 -2, hK5 inh -7, Thrombin inh -8, FXIIa inh 1536 3, DTT redox prof -1 and FXIa inh -6.
For O=C(OC(C(=O)Nc1cccc(C(F)(F)F)c1)c1ccccc1)C1CCCCC1 (stereo not drawn) the results were S1P3 antag-1 37*, hK5 inh -12, Thrombin inh -4, FXIIa inh 1536 8, DTT redox prof 1, FXIa inh -2 and S1P3 antag-2 30*.
`O=C(CN1CCN(Cc2ccccc2)CC1)NCCNc1ccc([N+](=O)[O-])cn1` gave S1P3 antag-1 51*, hK5 inh 19, Thrombin inh 9, FXIIa inh 1536 16, DTT redox prof 1, FXIa inh 14 and S1P3 antag-2 -18.
For O=C(/C=C/c1cn(CC(O)CN2CCCCC2)c2ccccc12)c1cccs1 (stereo not drawn) the results were S1P3 antag-1 32*, hK5 inh -6, Thrombin inh 2, FXIIa inh 1536 7, DTT redox prof 0, FXIa inh 3 and S1P3 antag-2 9.
`O=C(N/N=C/c1ccc(O)cc1)Nc1cccc2nsnc12` gave S1P3 antag-1 31*, hK5 inh -1, Thrombin inh -9, FXIIa inh 1536 9, DTT redox prof -1, FXIa inh -1 and S1P3 antag-2 4.
`CCN1/C(=C/c2sc(-c3ccccc3C)c[n+]2C)Sc2ccccc21` gave S1P3 antag-1 36*, hK5 inh -14, Thrombin inh 8, FXIIa inh 1536 4, DTT redox prof -1, FXIa inh -3 and S1P3 antag-2 38*.
For CCOc1ccccc1CN1CCC(CO)(CCOc2ccccc2)CC1 the results were S1P3 antag-1 -14, hK5 inh 0, Thrombin inh -5, FXIIa inh 1536 9, DTT redox prof 0 and FXIa inh 1.
`CCCn1c(C)cc(/C=C(\C#N)C(=O)OCC(=O)Nc2ccc(OC)c(Cl)c2)c1C` gave S1P3 antag-1 92*, hK5 inh -8, Thrombin inh -10, FXIIa inh 1536 0, DTT redox prof 0, FXIa inh -11 and S1P3 antag-2 -16.
Cc1cccc(OCC(=O)Nc2ccc3c(c2)nc(CN2CCCCC2)n3C)c1 was read as S1P3 antag-1 30*, hK5 inh 0, Thrombin inh -1, FXIIa inh 1536 7, FXIa inh 0 and S1P3 antag-2 -11.
`N#C/C(N)=C(/C#N)N=Cc1cccc(Cl)c1` gave S1P3 antag-1 -3, hK5 inh 0, Thrombin inh -7, FXIIa inh 1536 4 and FXIa inh -2.
Screening O=C(C1=C[C@@H](c2ccc(C(F)(F)F)cc2)C[C@@H](OCc2ccc(CO)cc2)O1)N1CCN(Cc2ccccc2)CC1 returned S1P3 antag-1 -14, hK5 inh 5, Thrombin inh 1, FXIIa inh 1536 14, DTT redox prof 0 and FXIa inh 3.
C=CC[n+]1ccc(/C=C2\C=Cc3cc(C)ccc3N2CC)c2ccccc21 was read as S1P3 antag-1 30*, hK5 inh -20, Thrombin inh 1, FXIIa inh 1536 -3, DTT redox prof 0, FXIa inh 4 and S1P3 antag-2 39*.
Screening Cc1cccc(OCC(=O)N/N=C/c2ccc(N(C)C)cc2)c1 returned S1P3 antag-1 1, hK5 inh 0, Thrombin inh -2, FXIIa inh 1536 8, DTT redox prof 0 and FXIa inh -2.
`Cc1ccc(NC(=O)C(OC(=O)c2ccc(F)cc2)c2ccccc2)cc1Cl` (stereo not drawn) gave S1P3 antag-1 36*, hK5 inh -1, Thrombin inh -6, FXIIa inh 1536 2, DTT redox prof 1, FXIa inh -1 and S1P3 antag-2 55*.
